Screens: PubChem, several laboratories
Rows were chosen to be rich in hits. Some 1.4% of all compounds tested hit in one or more screens of this group.
DAGLB inhibitor = DAGLB lipase inhibitors, primary screen, biochemical, fluorescence, HTS; HEK293T DAGLB membrane lysate, EnzChek fluorogenic substrate; inhibition, % at 5.17 µM; 0.059% of 340,000 active; AID 504411, 2011; in the data active means inhibition above about 34%;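 further: 0% = enzyme with vehicle and 100% = wells lacking enzyme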
Target sequence (Q8NCG7 whole entry, looked up): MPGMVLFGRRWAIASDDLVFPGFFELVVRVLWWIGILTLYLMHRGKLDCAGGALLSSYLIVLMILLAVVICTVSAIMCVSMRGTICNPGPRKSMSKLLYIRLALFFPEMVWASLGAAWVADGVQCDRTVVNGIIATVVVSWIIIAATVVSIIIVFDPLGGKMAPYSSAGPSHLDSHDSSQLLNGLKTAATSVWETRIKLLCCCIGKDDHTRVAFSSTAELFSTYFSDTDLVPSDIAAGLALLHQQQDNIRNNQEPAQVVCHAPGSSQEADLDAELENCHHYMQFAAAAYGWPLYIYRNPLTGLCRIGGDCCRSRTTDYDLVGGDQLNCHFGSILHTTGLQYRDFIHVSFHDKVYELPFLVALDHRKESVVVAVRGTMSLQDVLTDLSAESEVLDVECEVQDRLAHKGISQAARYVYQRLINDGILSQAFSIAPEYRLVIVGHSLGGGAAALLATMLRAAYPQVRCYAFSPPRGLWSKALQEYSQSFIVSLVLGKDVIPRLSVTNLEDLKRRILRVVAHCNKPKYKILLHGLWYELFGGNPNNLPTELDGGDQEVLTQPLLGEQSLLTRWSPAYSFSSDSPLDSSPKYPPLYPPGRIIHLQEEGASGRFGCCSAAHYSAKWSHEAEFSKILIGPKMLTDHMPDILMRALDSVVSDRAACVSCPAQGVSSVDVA
Tn6 DDE FP = inhibitors of Tn6 peptide binding to fibrin DD(E), primary screen, biochemical, fluorescence polarization, human fibrin, Tn6 probe. Fibrin DD(E) TRITC-Tn6 fluorescence polarization displacement. inhibition, % at 8.3 µM. 0.21% of 370,000 active. Fibrinogen beta chain (Homo sapiens), P02675. AID 720509, 2013;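 active means inhibition above a per-campaign cutoff: mean of compounds within control limits plus 3 SD, cut at about 15% in these data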;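 further: 0% = median of all compound wells on the plate and 100% = blocking peptide control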
MT1-MMP act inh = blockers of MT1-MMP proenzyme processing, primary screen, HT1080 RFP-PRO-GFP cells, GFP/RFP fluorescence; AID 651647, 2012; GFP/RFP ratio change, % at 20 µM; GFP/RFP ratio fluorescence, overnight; percent of plate control window, DMSO zero; 0.061% of 360,000 active; Matrix metalloproteinase-14 (Homo sapiens), P50281;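 active means GFP/RFP ratio change of at least 30% with cell ATP level not reduced by more than half and red fluorescence within 50% of control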
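Test system: HT1080 RFP-PRO-GFP cells; Benchmarks: DMSO and RFP-L50D-GFP cell wells; Timing: cells overnight before dosing, compound overnight, 37 °C, 5% CO2; Compound: one 20 µM compound dose with 1% DMSO; Read-out: GFP/RFP fluorescence ratio.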
H9c2 TAG inh = inhibitors of triacylglycerol accumulation, primary screen, cell-based, uHTS, fluorescence, H9c2 | H9c2 cells, Nile Red lipid (TAG) fluorescence; cells loaded with 200 µM oleic acid | inhibition, % at 12.5 µM | 0.66% of 230,000 active | AID 651582, 2012;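 active means pattern-corrected inhibition of lipid staining of at least 50% with the nuclear-stain viability signal not falling by more than 50%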;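 further: 0% = DMSO wells and 100% = triacsin C control wells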
DDE Tn7 FP inh = inhibitors of Tn7 peptide binding to fibrin DD(E), primary screen, biochemical, fluorescence polarization, human fibrin, Tn7 probe | inhibition, % at 8.3 µM | Fibrinogen beta chain (Homo sapiens), P02675 | 0.13% of 370,000 active | FP displacement of FITC-Tn7 peptide from fibrin DD(E); 0% = median of compound wells per plate;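 active means inhibition above the mean of compounds falling within the control limits plus 3 SD of them, cut at about 14% in these data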;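 further: 0% = plate median of compound wells and 100% = 10 µM Aha-Tn7 peptide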
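Assay system: human fibrin DD(E) protein / Input: 2 µM fibrin DD(E) / Benchmarks: high control of 10 µM Aha-Tn7 peptide / Measured by: fluorescence polarization of the labelled Tn7 tracer / Medium: Tris buffer with calcium and detergent, pH 7.8 / Timing: 10 min compound pre-incubation, 3 h probe incubation at room temperature / Repeats: one replicate per compound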
Cardio protect = cardioprotection against H2O2-induced cell death, primary screen, uHTS, H9c2 cells, ATPLite luminescence | H9c2 cardiomyocytes, H2O2 injury protection, 2 h | protection from H2O2 cell death, % at 20 µM | 0.63% of 360,000 active | AID 588492, 2011;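 active means compounds giving at least 50% protection of heart cells from peroxide-induced death in the single-dose screen, raw or plate-pattern-corrected value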;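 further: 0% = DMSO wells with peroxide and 100% = DMSO wells without peroxide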
Tn6 DDE ctr = counter-screen hit for Tn6 peptide-fibrin DD(E) binding disruption. shares compounds with Tn6 DDE FP. TRITC-Tn6 fluorescence polarization displacement; 0% = median of compound wells, not DMSO. inhibition, % at 8.3 µM. 2% of 680 active. AID 720621;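 active means inhibition above the mean of test compounds lying between the control limits plus 3 SD of those, cut at about 14% in these data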;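 further: 0% = median of compound wells and 100% = wells with Aha-Tn7 blocking peptide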
Tn6 DDE conf = inhibitors of Tn6 peptide binding to fibrin DD(E), confirmation, biochemical, fluorescence polarization, human fibrin, Tn6 probe; 10% of 680 active; shares compounds with Tn6 DDE FP; FP displacement of TRITC-Tn6 peptide from DD(E); 0% = per-plate median of test wells; AID 720631, 2013; inhibition, % at 8.3 µM;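 active means inhibition above the mean of compounds lying within the control limits plus 3 SD, cut at about 16% in these data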;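 further: 100% = high control wells holding a competing inhibitor peptide at 10 µM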
Active calls of the source: *.

Screening O=C(CCc1ccccc1)N[C@H]1[C@@H](O)CCC[C@]12C(=O)N(Cc1ccccc1)c1ccccc12 returned Tn6 DDE FP -4 and DDE Tn7 FP inh -2.
NS(=O)(=O)c1cccc(NC(=O)CSc2ncnc3ccccc23)c1 was read as DAGLB inhibitor -2, Tn6 DDE FP -4, MT1-MMP act inh -8, H9c2 TAG inh 10, DDE Tn7 FP inh -2 and Cardio protect -1.
For COc1ccc(C(=O)OCC(=O)c2c(N)n(C)c(=O)n(C)c2=O)cc1OC the results were DAGLB inhibitor -1, Tn6 DDE FP 1, MT1-MMP act inh 1, H9c2 TAG inh -4, DDE Tn7 FP inh -4 and Cardio protect 13.
For Oc1ccc(CNc2ccccc2)c2cccnc12 the results were DAGLB inhibitor 2, MT1-MMP act inh -9, H9c2 TAG inh -133 and Cardio protect 33.
Screening Cc1ccc(NC(=O)/C=C/c2ccc([N+](=O)[O-])s2)cc1 returned DAGLB inhibitor 1, Tn6 DDE FP 18*, MT1-MMP act inh -58, DDE Tn7 FP inh 3, Cardio protect 0, Tn6 DDE ctr -4 and Tn6 DDE conf -7.
For CC(C)CNC(=O)C1CSCCS(=O)(=O)N1Cc1ccccc1 (centres undefined) the results were Tn6 DDE FP -3 and DDE Tn7 FP inh -1.
For O=C(NCCc1ccccc1)OCc1cn(-c2ccccc2Cl)nn1 the results were Tn6 DDE FP -5 and DDE Tn7 FP inh 3.
CCCN(CC(=O)Nc1ccccc1C)C(=O)Cc1c[nH]c2ccccc12 was read as DAGLB inhibitor 3, Tn6 DDE FP 5, MT1-MMP act inh 2, H9c2 TAG inh 2, DDE Tn7 FP inh 2 and Cardio protect -6.
O=C(Cn1cc2c(n1)CCCCC2)Nc1c(F)cc(F)cc1Br was read as DAGLB inhibitor 1, Tn6 DDE FP 17*, MT1-MMP act inh -2, H9c2 TAG inh -7, DDE Tn7 FP inh 2, Cardio protect 5, Tn6 DDE ctr -1 and Tn6 DDE conf -5.
Cc1cc2cc(CNC(=O)C(C)Oc3ccccc3)ccc2n1C (centres undefined) was read as DAGLB inhibitor 4, Tn6 DDE FP 36*, MT1-MMP act inh 50, H9c2 TAG inh -2, DDE Tn7 FP inh -6, Cardio protect 10, Tn6 DDE ctr 4 and Tn6 DDE conf 4.
For Cc1ccc(CSc2ncn(-c3ccccc3)n2)cc1 the results were DAGLB inhibitor -9, Tn6 DDE FP 16*, MT1-MMP act inh 10, DDE Tn7 FP inh 1, Cardio protect 0, Tn6 DDE ctr 4 and Tn6 DDE conf -2.
For NC(CCc1ccccc1)c1csc(NC(=O)NCCc2ccccc2)n1 (centres undefined) the results were Tn6 DDE FP -10, MT1-MMP act inh 2, H9c2 TAG inh 45, DDE Tn7 FP inh 7 and Cardio protect -11.
For CCN(Cc1nc2cc(Cl)ccc2c(=O)[nH]1)C(=O)c1cc(C2CC2)nn1-c1ccccc1 the results were DAGLB inhibitor 1, Tn6 DDE FP 16*, MT1-MMP act inh -5, H9c2 TAG inh -16, DDE Tn7 FP inh -5, Cardio protect 14, Tn6 DDE ctr -1 and Tn6 DDE conf -16.
`O=C(CN(CCc1ccccc1)S(=O)(=O)c1ccccc1)N1CCOCC1` gave Tn6 DDE FP -1 and DDE Tn7 FP inh -1.
For O=C(CSc1nnc(SCc2cccc3ccccc23)s1)Nc1ccc(S(=O)(=O)Nc2nccs2)cc1 the results were Tn6 DDE FP 22*, DDE Tn7 FP inh -2, Tn6 DDE ctr 7 and Tn6 DDE conf 17*.
O=C1N/C(=N/NC(=O)c2cccc3ccccc23)S/C1=C\c1ccccc1OCc1ccccc1 was read as DAGLB inhibitor 12, Tn6 DDE FP -5, MT1-MMP act inh -3, H9c2 TAG inh -3, DDE Tn7 FP inh 4 and Cardio protect 45.
`CCS(=O)(=O)Nc1ccc2c(c1)C(=O)N(C)[C@@H]1CC[C@H](CC(=O)NCCOC)O[C@H]1CO2` gave Tn6 DDE FP -8 and DDE Tn7 FP inh -6.
`COc1ccc(C2C(C#N)=C(C)NC3=C2C(=O)c2ccccc23)cc1` (centres undefined) gave DAGLB inhibitor -1, Tn6 DDE FP 0, MT1-MMP act inh -1, DDE Tn7 FP inh -5 and Cardio protect 15.
For O=c1oc(Nc2cccc(F)c2)nc2ccccc12 the results were DAGLB inhibitor 9, Tn6 DDE FP -5, MT1-MMP act inh 4, DDE Tn7 FP inh -3 and Cardio protect -19.
`COC(=O)c1c(NC(=O)c2cccc(N3C(=O)CCC3=O)c2)sc2c1CCN(C(C)=O)C2` gave DAGLB inhibitor 1, Tn6 DDE FP 2, MT1-MMP act inh 4, H9c2 TAG inh -6, DDE Tn7 FP inh -2 and Cardio protect 19.
Screening COc1ccc(NCc2nnc(SCC(=O)NCc3ccco3)n2-c2ccccc2OC)cc1 returned DAGLB inhibitor 0, Tn6 DDE FP 17*, MT1-MMP act inh -1, H9c2 TAG inh 0, DDE Tn7 FP inh -7, Cardio protect 15, Tn6 DDE ctr -3 and Tn6 DDE conf -4.
COc1ccccc1NS(=O)(=O)c1cccc(NC(=O)Nc2ccc(Cl)cc2)c1 was read as DAGLB inhibitor -1, Tn6 DDE FP 170*, MT1-MMP act inh -1, H9c2 TAG inh -51, DDE Tn7 FP inh -3, Cardio protect -14, Tn6 DDE ctr 10 and Tn6 DDE conf 23*.
For Cn1c(=O)[nH]c(=O)c2c1nc(NCCCn1ccnc1)n2Cc1ccc(F)cc1 the results were DAGLB inhibitor 4, Tn6 DDE FP 15*, MT1-MMP act inh 3, H9c2 TAG inh -1, DDE Tn7 FP inh 7, Cardio protect -13, Tn6 DDE ctr 4 and Tn6 DDE conf 1.
